Rad51 HR inh: Rad51 (human) homologous recombination inhibition; hit rate 0.085% among 200,000; Q06609; hRad51 DNA strand exchange, fluorescence dequenching; inhibition, % at 10 µM; AID 1385;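 active means inhibition above 40% at the single screening dose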;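 further: 0% = DMSO control wells and 100% = blanks with heterologous ssDNA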
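material = hRad51 filaments on single-stranded DNA | timing = filaments 15 min 37 °C, then compound 30 min | signal = FRET fluorescence dequenching, excitation 485 nm, emission 520 nm | benchmarks = control wells and blank wells on each plate | evaluation = percent inhibition relative to plate controls and blanks | compound = 10 µM final, single point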
SKKanGAS inh: SKKanGAS growth inhibition; S. pyogenes SKKanGAS, kanamycin growth, BacTiter-Glo, 6 h; inhibition, % at 7.5 µM; hit rate 1.3% among 300,000;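 active means mean replicate score, as percent of positive control median, at least 50; inconclusive means mean below 50 but one replicate at or above 50; inactive means mean and every replicate below 50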;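 further: strain carries kanamycin resistance gene driven by streptokinase promoter and grows in 40 µg/ml kanamycin; loss of luminescence reflects streptokinase promoter inhibition or plain growth inhibition; 0% = median of DMSO wells and 100% = positive control at its reference dose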
KCC2 mod: modulates chloride dependent transport by human KCC2. Q9H2X9. KCC2 cells, thallium flux FluoZin-2 fluorescence. B-score of Tl+ flux slope (higher = more flux/activation; lower = inhibition) at 10 µM. hit rate 2.2% among 190,000. AID 1456;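 active means thallium flux slope and its plate-corrected score both differing from the plate sample mean at a set confidence after two filtering rounds, in either direction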;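 further: slope of fluorescence scaled to starting intensity during 10 to 20 s after thallium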
Target sequence (Q9H2X9 whole entry, looked up): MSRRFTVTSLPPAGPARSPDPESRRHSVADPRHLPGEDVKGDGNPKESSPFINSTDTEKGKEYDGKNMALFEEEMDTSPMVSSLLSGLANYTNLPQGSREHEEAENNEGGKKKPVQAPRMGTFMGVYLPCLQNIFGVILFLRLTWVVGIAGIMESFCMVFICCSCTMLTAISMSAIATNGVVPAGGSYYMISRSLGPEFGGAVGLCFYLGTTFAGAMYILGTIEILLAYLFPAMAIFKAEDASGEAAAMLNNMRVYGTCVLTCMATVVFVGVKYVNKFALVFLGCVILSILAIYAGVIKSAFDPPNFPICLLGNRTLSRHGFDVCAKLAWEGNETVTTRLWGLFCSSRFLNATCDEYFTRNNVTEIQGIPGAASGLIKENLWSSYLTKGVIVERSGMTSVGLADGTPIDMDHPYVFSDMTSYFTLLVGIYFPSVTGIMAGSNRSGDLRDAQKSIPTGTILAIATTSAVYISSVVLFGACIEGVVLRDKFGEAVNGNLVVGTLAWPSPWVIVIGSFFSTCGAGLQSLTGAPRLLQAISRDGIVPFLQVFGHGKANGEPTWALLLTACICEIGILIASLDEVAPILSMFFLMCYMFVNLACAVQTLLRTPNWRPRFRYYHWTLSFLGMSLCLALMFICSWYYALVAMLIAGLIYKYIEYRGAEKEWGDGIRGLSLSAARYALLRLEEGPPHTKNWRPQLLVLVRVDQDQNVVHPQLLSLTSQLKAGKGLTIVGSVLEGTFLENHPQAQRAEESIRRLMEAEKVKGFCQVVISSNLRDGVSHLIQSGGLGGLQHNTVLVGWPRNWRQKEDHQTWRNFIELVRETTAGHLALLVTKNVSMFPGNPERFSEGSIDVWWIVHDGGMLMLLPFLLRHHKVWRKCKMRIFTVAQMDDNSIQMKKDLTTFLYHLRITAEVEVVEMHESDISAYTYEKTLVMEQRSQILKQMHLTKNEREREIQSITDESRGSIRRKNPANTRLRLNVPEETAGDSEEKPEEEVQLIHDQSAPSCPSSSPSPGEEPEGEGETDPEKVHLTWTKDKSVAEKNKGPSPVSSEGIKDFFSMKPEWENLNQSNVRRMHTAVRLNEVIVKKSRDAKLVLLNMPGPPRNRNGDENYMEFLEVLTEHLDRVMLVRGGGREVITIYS
Autophagy HCS: modulators of autophagy; MEF GFP-LC3 puncta imaging; test concentration mostly 10 µM; calls only at 10 µM (by protocol); hit rate 0.98% among 190,000;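 active means percentage of spot-positive cells more than 3 SD above its plate mean, without a fluorescence outlier flag or 80% toxicity; inconclusive means no clear call, values can overlap the other calls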;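 further: spot-positive cell cutoff set from DMSO-treated cells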
WT yeast gro inh: growth inhibition of WT yeast, mitochondrial fusion screen | mitochondrial fusion phenotypic screen, WT strain | inhibition, % at 10 µM | hit rate 2.1% among 190,000 | AID 1362; in the data active means inhibition above about 58%; tested in S. cerevisiae
Insulin prom up: MIN6 insulin promoter up-regulation; z-score at 5 µM; MIN6 insulin promoter-GFP reporter, high-content imaging; hits give high values; hit rate 0.3% among 190,000;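 active means z-score above 3 at 5 µM with at least 500 cells counted in the well; inconclusive means wells under 500 cells, flagged as cytotoxic or low count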
Starred values were filed as active, the others as inactive; i = inactive; ? = inconclusive; nt = no result shown; + = active, no number. Shown are actives, neighbours in structure and some others; about 4.2% of the full set was active somewhere.

SMILES | Rad51 HR inh | SKKanGAS inh | KCC2 mod | Autophagy HCS | WT yeast gro inh | Insulin prom up
C=C(C)COc1ccc(-c2[nH]ncc2-c2ccc(OC)cc2)c(O)c1 | nt | 75* | 0.98 | nt | nt | -0.42
CCC(C)(C)c1ccc(OCCCC[n+]2ccccc2)c(C(C)(C)CC)c1 | 8 | nt | -0.01 | i | 93* | ?
C/C(=N\Nc1nc2ccccc2[nH]1)c1ccc2c(c1)OCO2 | 9 | 58* | -1.5 | i | 16 | -0.55
C=CCn1c(O)c(C2=c3ccccc3=NC2=O)sc1=Nc1ccc(O)cc1 | -3 | 41 | -0.32 | nt | 94* | -1.9
C=CCOc1cccc(C(=O)N2CCCC(Nc3ccc4c(c3)OCCO4)C2)c1 (stereo not drawn) | nt | -7 | nt | nt | nt | nt
Cc1cc(C)nc(NC(=O)/C=C/c2ccc(Cl)cc2Cl)c1 | nt | 27 | 0.18 | i | 74* | -1.3
COc1ccc2nc3cc(Cl)ccc3c(Nc3cc(C(C)C)c(O)cc3C)c2c1 | 7 | 12 | 1.1 | nt | nt | nt
OC1CCCN(c2c3c(nc4cc(-c5cccc(F)c5)nn24)CCCC3)C1 (stereo not drawn) | -12 | 14 | -1.1 | i | 69* | -0.47
O=C(O)c1ccc(Cl)c(NC(=S)NC(=O)c2ccccc2[N+](=O)[O-])c1 | -4 | 2 | -0.019 | i | -8 | 0
CCOC(=O)c1sc(NC(=O)CSc2n[nH]c(-c3ccccc3)n2)c(C#N)c1C | nt | 43 | -2.3 | + | 77* | 1
CN1CCN(CCCNC(=O)c2ccc(CSCc3cccc(Cl)c3)o2)CC1 | -2 | -2 | nt | i | -17 | -0.63
O=C(NC(=S)NCCC1=CCCCC1)c1cncc(Br)c1 | 9 | -7 | 15* | i | 26 | -0.74
Cc1cc(C)cc(NC(=S)NCCSc2ccc(Cl)cc2)c1 | 12 | 50* | -0.77 | i | 81* | -0.41
O=S(=O)(NCC(Nc1ccc(Cl)cc1)c1ccccc1)c1ccccc1 (stereo not drawn) | -1 | 16 | 0.39 | i | 83* | -0.44
COc1cccc2sc(Nc3nc(-c4cc5ccccc5oc4=O)cs3)nc12 | 9 | 14 | 0.6 | i | -2 | 0.42
O=C(/C=C/c1ccccc1)NCCSCc1ccc(Cl)cc1 | nt | -16 | -0.06 | i | 5 | -0.01
COc1ccc(Cl)cc1C(=O)NCC(=O)OCc1ccccc1 | nt | -19 | nt | nt | nt | nt
COc1ccc(Br)cc1/C=C/C(=O)c1ccc(NC(C)=O)cc1 | -7 | nt | -0.64 | i | 84* | -2.8
COC(=O)/C=C1\SC(=Nc2ccc(Cl)c(Cl)c2)NC1=O | 1 | 73* | -0.87 | i | 11 | -0.71
COC(=O)c1ccc(C)c(-n2c(C)cc(C=O)c2C)c1 | nt | -6 | -0.37 | i | 10 | 0.07
CC(C)CN1C(=O)/C(=C/c2cccs2)NC1=S | 6 | -1 | 40* | i | -3 | nt
COc1cccc(NC(=O)CN2C(=O)NC(C)(CCC(C)C)C2=O)c1 (stereo not drawn) | -8 | -2 | 0.76 | i | -20 | -0.43
CC(=O)c1ccc(NC(=S)NCc2ccc(Cl)cc2Cl)cc1 | -3 | 48 | 0.25 | i | -9 | 0.19
COc1ccc(C(NC(C)=O)c2cc(Cl)c3cccnc3c2O)cc1OC (stereo not drawn) | 8 | 55* | 0.51 | i | -8 | -0.38
Cc1c(C(=O)O)c(C(=O)O)nc2ccc(N3CCOCC3)cc12 | -10 | 0 | -0.44 | i | -3 | -0.56
SMILES | Rad51 HR inh | SKKanGAS inh | KCC2 mod | Autophagy HCS | WT yeast gro inh | Insulin prom up
CN(C)CCCN(C(=O)c1ccc(S(=O)(=O)N2CCCCCC2)cc1)c1nc2c(F)cc(F)cc2s1 | nt | -6 | nt | nt | nt | nt
CCCc1cc(-n2ccnc2)n2c(nc3ccccc32)c1C#N | nt | -7 | -0.99 | i | 9 | 5.5*
COc1cccc2[nH]c3c(N4CCC5(CC4)OCCO5)ncnc3c12 | 9 | 10 | 0.49 | nt | nt | 0.03
C/C(=C\c1ccccc1)CN1CCN(C(C)C)C(CCO)C1 (stereo not drawn) | nt | -3 | nt | nt | nt | nt
O=C(N/N=C/c1ccc([N+](=O)[O-])o1)c1cc(-c2ccc(-c3ccccc3)cc2)nc2ccccc12 | nt | 74* | 0.55 | i | 41 | -1.2
CC(C)(C)c1csc(NC(=O)c2cccnc2)n1 | nt | -5 | nt | nt | nt | nt
O=C1c2oc3ccc(F)cc3c(=O)c2C(c2ccc(F)cc2)N1CCCN1CCOCC1 (stereo not drawn) | 0 | 3 | 0.23 | i | 4 | nt
COc1ccc(C(=O)c2ccc(-c3ccc(OC)cc3)nc2)cc1 | nt | -8 | nt | nt | nt | nt
O=C(CNC(=O)c1ccc(Br)o1)NCc1ccccc1Cl | nt | 1 | nt | nt | nt | nt
Cc1cc(CNC(=O)Cc2ccccc2)c2ccccc2n1 | 8 | -4 | 0.0052 | + | 1 | -0.19
O=S(=O)(NCCc1csc(-c2ccc(C(F)(F)F)cc2)n1)c1ccc2c(c1)OCCO2 | 3 | -3 | 0.12 | i | 74* | -1
O=C(O)CC/C(=N/NC(=O)c1ccc(-c2ccccc2)cc1)c1ccccc1 | nt | 14 | nt | nt | nt | nt
Nc1cc(N)nc(SCC(=O)NCCC2=CCCCC2)n1 | nt | -4 | nt | nt | nt | nt
Cc1cc(NC(=O)c2ccc3c(c2)OCCO3)ccc1NC(=O)c1cc2ccccc2o1 | -23 | 53* | -1.4 | i | 8 | nt
CCC(C)(c1nnnn1-c1c(C)cccc1C)N(N=O)c1ccccc1Cl (stereo not drawn) | -15 | nt | -0.9 | i | 10 | -0.57
CCOc1ccccc1N1CCN(Cc2cccc(OC)c2O)CC1 | 0 | 2 | -1 | i | 10 | -1.3
O=C(O)CN1C(=O)/C(=C\c2cc([N+](=O)[O-])ccc2OCc2ccccc2Cl)SC1=S | nt | 55* | nt | nt | nt | nt
C=CCNC(=S)Nc1sc2c(c1C(=O)OCC)CCN(C(=O)OCC)C2 | -14 | 14 | 5.7 | i | -8 | 0.02
Cc1ccc2nc(NC(=O)C3CCCN(S(=O)(=O)c4cccc5nsnc45)C3)sc2c1 (stereo not drawn) | -4 | 27 | -1.1 | i | 65* | 0.53
CCN(C(=O)COC(=O)/C(C#N)=C/c1ccc(OC)cc1)C1CCS(=O)(=O)C1 (stereo not drawn) | nt | -2 | nt | nt | nt | nt
Cc1cccc2c1NC(=O)C2(c1ccc(O)cc1)c1ccc(O)cc1 | 3 | 1 | 13* | i | -9 | -0.37
Cn1c(=S)[nH]c2scc(-c3cccs3)c2c1=O | -8 | 3 | 59* | i | 14 | -0.02

Assay outcomes as filed in PubChem.
